Assay [1] addresses T1, Alpha-1B adrenergic receptor (Rattus norvegicus) (UniProt P15823).
T1 sequence (whole entry): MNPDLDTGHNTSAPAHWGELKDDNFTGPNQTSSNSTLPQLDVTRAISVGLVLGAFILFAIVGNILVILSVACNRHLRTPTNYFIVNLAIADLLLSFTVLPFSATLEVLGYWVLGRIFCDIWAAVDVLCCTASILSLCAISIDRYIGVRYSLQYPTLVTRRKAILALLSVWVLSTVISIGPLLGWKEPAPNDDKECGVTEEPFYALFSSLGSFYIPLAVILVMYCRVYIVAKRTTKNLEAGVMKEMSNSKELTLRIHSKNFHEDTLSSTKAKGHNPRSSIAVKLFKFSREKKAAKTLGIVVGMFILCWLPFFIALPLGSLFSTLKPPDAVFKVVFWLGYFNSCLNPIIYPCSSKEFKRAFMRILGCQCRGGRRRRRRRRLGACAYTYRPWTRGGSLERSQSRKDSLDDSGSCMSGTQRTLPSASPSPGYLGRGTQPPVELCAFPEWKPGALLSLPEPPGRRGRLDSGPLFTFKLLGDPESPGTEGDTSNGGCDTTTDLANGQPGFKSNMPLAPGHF
In words: Antagonist activity at alpha1B adrenergic receptor in Wistar rat spleen assessed as inhibition of phenylephrine-induced contraction incubated for 30 mins in presence of beta-adrenoceptor blocker propranolol hydrochloride. Type of assay: functional. In outline:
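Spleen bisected longitudinally into strips in Krebs with propranolol 4 μM, held at 1 g and equilibrated 2 h. Two isometric cumulative phenylephrine curves, each followed by 30 min washing. Third curve after 30 min vehicle or antagonist. Potency as pA2 (Schild) or pKB at one concentration (van Rossum). Responses as % of control maximum; n ≥ 4.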

The species entered for assay [2] is Rattus norvegicus. The assay can be described thus: Selectivity ratio of compound effect for antagonism of alpha1B adrenergic receptor in Wistar rat spleen to compound effect for antagonism of alpha1A adrenergic receptor in Wistar rat prostatic rat vas deferens. Put shortly:
(§1)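 Ratio taken as the antilog of the difference between rat tissue pA2 or pKB values for the two subtypes (vas deferens α1A, spleen α1B, aorta α1D organ-bath antagonism).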

Assay [3] is filed under the species Rattus norvegicus. In words: Selectivity ratio of compound effect for antagonism of alpha1B adrenergic receptor in Wistar rat spleen to compound effect for antagonism of alpha1D adrenergic receptor in Wistar rat thoracic aorta. Put shortly:
as §1

Assay [4] is filed under the species Rattus norvegicus. The assay can be described thus: Selectivity ratio of compound effect for antagonism of alpha1D adrenergic receptor in Wistar rat thoracic aorta to compound effect for antagonism of alpha1A adrenergic receptor in Wistar rat prostatic rat vas deferens. Put shortly:
as §1

In assay [5] the target is T2, Alpha-1D adrenergic receptor (Rattus norvegicus, UniProt P23944).
T2 sequence (P23944 whole entry): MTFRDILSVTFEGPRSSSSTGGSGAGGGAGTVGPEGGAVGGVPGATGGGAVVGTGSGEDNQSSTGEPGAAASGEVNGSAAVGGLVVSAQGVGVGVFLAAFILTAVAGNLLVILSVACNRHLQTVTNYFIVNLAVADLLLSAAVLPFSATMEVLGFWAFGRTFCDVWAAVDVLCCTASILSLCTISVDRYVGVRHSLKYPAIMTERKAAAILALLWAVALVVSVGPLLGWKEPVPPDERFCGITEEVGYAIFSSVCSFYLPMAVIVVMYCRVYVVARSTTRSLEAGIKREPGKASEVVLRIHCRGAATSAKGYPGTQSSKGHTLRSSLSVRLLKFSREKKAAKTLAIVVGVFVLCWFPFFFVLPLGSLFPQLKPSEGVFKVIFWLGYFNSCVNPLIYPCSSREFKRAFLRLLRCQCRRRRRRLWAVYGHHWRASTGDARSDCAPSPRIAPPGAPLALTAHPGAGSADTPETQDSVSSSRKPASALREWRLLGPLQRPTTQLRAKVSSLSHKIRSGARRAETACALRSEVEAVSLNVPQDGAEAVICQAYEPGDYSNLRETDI
The assay can be described thus: Antagonist activity at alpha1D adrenergic receptor in Wistar rat thoracic aorta assessed as inhibition of noradrenaline-induced contraction measured after 30 mins in presence of cocaine hydrochloride and beta-adrenoceptor blocker propranolol hydrochloride. It is filed as functional. The note with it: read-out: pA2 (converted). In outline:
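Helical thoracic aorta strips, endothelium removed (checked by loss of acetylcholine relaxation), in Krebs at 1 g, equilibrated ≥2 h. Isometric cumulative noradrenaline curves at 1 h intervals; the second served as control, the third followed 30 min antagonist.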

Assay [6] has as its target T3, Alpha-1A adrenergic receptor (Homo sapiens, UniProt P35348).
T3 sequence (P35348 whole entry): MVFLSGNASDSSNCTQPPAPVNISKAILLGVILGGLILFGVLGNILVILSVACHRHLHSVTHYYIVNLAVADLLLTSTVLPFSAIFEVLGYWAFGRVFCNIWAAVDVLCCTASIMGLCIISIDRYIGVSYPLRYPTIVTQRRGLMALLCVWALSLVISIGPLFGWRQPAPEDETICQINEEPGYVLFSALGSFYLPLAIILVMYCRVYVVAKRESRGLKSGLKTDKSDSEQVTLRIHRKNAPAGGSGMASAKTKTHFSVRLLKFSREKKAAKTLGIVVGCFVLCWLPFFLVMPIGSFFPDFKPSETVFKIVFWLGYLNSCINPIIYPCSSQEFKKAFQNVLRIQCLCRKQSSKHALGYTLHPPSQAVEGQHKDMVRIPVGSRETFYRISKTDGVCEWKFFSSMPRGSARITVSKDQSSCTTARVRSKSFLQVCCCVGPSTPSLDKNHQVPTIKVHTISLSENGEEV
In words: Displacement of [3H]prazosin from human alpha1A adrenergic receptor expressed in CHO cell membranes after 30 mins by rapid filtration method. Put shortly:
(§2)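 Membranes (30 μg protein) from CHO cells stably transfected with the human α1a, α1b or α1d receptor. Incubated 30 min at 25 °C in 50 mM Tris-HCl pH 7.4 with 0.1–0.4 nM [3H]prazosin and competitor 1 pM–10 μM. Nonspecific binding defined by 10 μM phentolamine. Stopped by rapid filtration through PEI-treated filters. IC50 converted to Ki by Cheng-Prusoff; pKi from 2–3 experiments in triplicate.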
A general note: Displacement assays read how much labelled ligand stays bound in the presence of the test substance.

Assay [7] has as its target T4, Alpha-1D adrenergic receptor (Homo sapiens, UniProt P25100).
T4 sequence (P25100 whole entry): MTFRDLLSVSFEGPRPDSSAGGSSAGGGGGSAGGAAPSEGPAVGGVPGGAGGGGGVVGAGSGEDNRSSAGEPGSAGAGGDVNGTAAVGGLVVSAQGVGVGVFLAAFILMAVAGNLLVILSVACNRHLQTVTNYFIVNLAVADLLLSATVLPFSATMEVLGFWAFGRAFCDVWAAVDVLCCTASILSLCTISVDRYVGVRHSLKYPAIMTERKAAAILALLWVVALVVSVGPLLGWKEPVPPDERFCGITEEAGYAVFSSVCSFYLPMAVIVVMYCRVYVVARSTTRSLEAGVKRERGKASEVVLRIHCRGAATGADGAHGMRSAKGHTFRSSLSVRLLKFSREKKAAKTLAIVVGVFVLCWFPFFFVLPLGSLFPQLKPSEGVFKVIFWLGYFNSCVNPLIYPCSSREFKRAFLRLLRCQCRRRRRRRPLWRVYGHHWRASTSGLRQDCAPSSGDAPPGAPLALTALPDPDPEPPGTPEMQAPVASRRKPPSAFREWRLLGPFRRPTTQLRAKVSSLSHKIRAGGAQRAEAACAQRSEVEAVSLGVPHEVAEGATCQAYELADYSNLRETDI
The assay can be described thus: Displacement of [3H]prazosin from human alpha1D adrenergic receptor expressed in CHO cell membranes after 30 mins by rapid filtration method. Put shortly: as §2

As usually defined, the pKb is the Kb on a negative log10 scale, so that one unit is a factor of ten. The term Ki denotes a dissociation constant, usually derived from enzyme kinetics or from competition with a known ligand. A higher Ki goes with a looser hold on the target.

For `COc1cc2nc(N3CCN(C(=O)C4COc5ccccc5O4)[C@H]4CCCC[C@H]43)nc(N)c2cc1OC` (single isomer, unassigned; (-)) [CYCLODOXAZOSIN], in assay [1], the pKb was found to be 8.61. The results for the Selectivity ratio in assay [2], in assay [3] and in assay [4] were 81, 32 and 3, respectively.
With `COc1cc2nc(N3CCN(C(=O)C(C)(C)C)[C@H]4CCCC[C@H]43)nc(N)c2cc1OC`, the pKb in assay [1] is 8.26. The Kb in assay [5] is 141 nM. For the same molecule, the Selectivity ratio in assay [2] is 12; in assay [3], 26; in assay [4], 0.5. Also, the inhibitory constant (Ki) in assay [6] is 6.61 nM; in assay [7] it was 6.17 nM.
On to `COc1cc2nc(N3CCN(C(=O)Cc4ccc5ccccc5c4)[C@H]4CCCC[C@H]43)nc(N)c2cc1OC`, for which the pKb in assay [1] is 8.05. Also, in assay [5], the Kb was 135 nM. The Selectivity ratio in assay [2] was 30; in assay [3], 15; in assay [4] it was 2. Moreover, the inhibition constant (Ki) in assay [6] is 17 nM; in assay [7], 2.24 nM.
As to `COc1cc2nc(N3CCN(C(=O)OCc4ccccc4)[C@H]4CCCC[C@H]43)nc(N)c2cc1OC`, the pKb in assay [1] turned out to be 8.77. Moreover, the Kb in assay [5] is 240 nM. The Selectivity ratio in assay [2] was determined as 457; in assay [3], 141; in assay [4] it was 3. Also, the Ki in assay [6] was 5.5 nM; in assay [7], 3.98 nM.
`COc1cc2nc(N3CCN(C(C)=O)[C@H]4CCCC[C@H]43)nc(N)c2cc1OC`: the Kb in assay [5] is 1700 nM. For the same molecule, the Selectivity ratio is 1000 in assay [2], 562 in assay [3] and 2 in assay [4]. Besides, the inhibitory constant (Ki) in assay [6] is 224 nM; in assay [7], 105 nM.
As to `COc1cc2nc(N3CCN(C(=O)COc4c(OC)cccc4C(C)C)[C@H]4CCCC[C@H]43)nc(N)c2cc1OC`, the Kb in assay [5] was 58.9 nM. Moreover, the Selectivity ratio was found to be 0.8 in assay [2], 0.3 in assay [3] and 3 in assay [4]. The inhibition constant (Ki) in assay [6] was 0.871 nM; in assay [7], 0.389 nM.
As to `CCCN(CCC)c1nc(N2CCN(C(=O)c3ccco3)[C@H]3CCCC[C@H]32)nc2cc(OC)c(OC)cc12`, the pKb in assay [1] came out at 7.86. The Selectivity ratio in assay [2] is 93; in assay [3] it was 44; in assay [4], 2. Moreover, the inhibitory constant (Ki) in assay [6] was 22.4 nM; in assay [7], 5.13 nM.
Consider `CCCCCC(=O)N1CCN(c2nc(N)c3cc(OC)c(OC)cc3n2)[C@@H]2CCCC[C@@H]21`, for which the pKb in assay [1] worked out at 7.99. In addition, the Kb in assay [5] was 155 nM. Further, the Selectivity ratio in assay [2] was determined as 9; in assay [3], 15; in assay [4] it was 0.6. Further, the inhibition constant Ki in assay [6] was 5.75 nM; in assay [7] it was 3.72 nM.
`COc1cc2nc(N3CCN(C(=O)OCc4ccccc4)[C@@H]4CCCC[C@@H]43)nc(N)c2cc1OC`: the Kb in assay [5] is 0.525 nM. The Selectivity ratio in assay [2] turned out to be 9; in assay [3], 0.3; in assay [4], 31. For the same molecule, the Ki was 0.501 nM in assay [6] and 0.0398 nM in assay [7].
For `COc1cc2nc(N3CCN(C(C)=O)[C@@H]4CCCC[C@@H]43)nc(N)c2cc1OC`, in assay [5], the Kb was 2.19 nM. In addition, the Selectivity ratio in assay [2] is 72; in assay [3], 4; in assay [4], 20. The results for the Ki in assay [6] and in assay [7] were 9.12 nM and 0.151 nM, respectively.
`CCCN(CCC)c1nc(N2CCN(C(=O)c3ccco3)[C@@H]3CCCC[C@@H]32)nc2cc(OC)c(OC)cc12`: the pKb in assay [1] worked out at 7.17. In addition, in assay [5], the Kb is 58.9 nM. For the same molecule, the Selectivity ratio in assay [2], in assay [3] and in assay [4] was 1 in each case. The Ki is 1.86 nM in assay [6] and 0.0631 nM in assay [7].

The record behind these values is ChEMBL document CHEMBL4118202, “Chiral analogues of (+)-cyclazosin as potent α1B-adrenoceptor selective antagonist” (Bioorg Med Chem, 2018).
